In the library only some 3.4% were active in any assay of this set; here they are far more common.
ANO1 block: blocks the mouse calcium-activated chloride channel TMEM16A | AID 588511 | normalized B-score (activity score, 25-100; higher = stronger inhibition) at 10 µM | 1.2% of 310,000 active | HEK293 TMEM16A/YFP iodide influx fluorescence, ionomycin;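 active means ratio plate-corrected score three or more library SD toward inhibition, starting fluorescence score within five deviations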;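 further: score derived from kinetic fluorescence span divided by baseline fluorescence per well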
IMP-1 inhibitor: blocks Pseudomonas aeruginosa IMP-1 metallo-beta-lactamase; purified IMP-1, nitrocefin hydrolysis, epi-absorbance fluorescence; inhibition, % at 5.6 µM; 0.45% of 290,000 active;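 active means inhibition above the mean plus 3 SD of all compounds in the same screening run, cut at about 4.5% in these data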;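 further: 0% = IMP-1 with DMSO and 100% = DMSO wells lacking enzyme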
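system = purified recombinant IMP-1 beta-lactamase | amount = 0.2 nM IMP-1, as dispensed | medium = HEPES buffer pH 7.1 with ZnSO4 and Brij 35 | times = 25 °C, 15 min preincubation, 25 min reaction | detection = plate fluorescence quenching by hydrolysis product, ex 480/em 530 nm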
VIM-2 inh: blocks Pseudomonas aeruginosa VIM-2 metallo-beta-lactamase; purified VIM-2, nitrocefin hydrolysis, epi-absorbance fluorescence; inhibition, % at 5.6 µM; 0.89% of 290,000 active; AID 1527;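 active means inhibition above the mean of all tested compounds plus 3 SD, cutoff set per screening run, cut at about 7.5% in these data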;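 further: red hydrolysis product quenches plate fluorescence so inhibitors raise well fluorescence; 0% = enzyme with DMSO and 100% = DMSO without enzyme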
CHT PAM: allosterically activates the human high affinity choline transporter; CHT-expressing cells, membrane potential dye, choline EC20; active compounds read high; LV-AA mutant CHT in HEK293 cells; Q9GZV3; B-score at 10 µM; 0.49% of 310,000 active;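 active means initial fluorescence not abnormally high and integrated response B-score, plate-corrected, over 3 SD above library mean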
Target sequence (Q9GZV3 whole entry, looked up): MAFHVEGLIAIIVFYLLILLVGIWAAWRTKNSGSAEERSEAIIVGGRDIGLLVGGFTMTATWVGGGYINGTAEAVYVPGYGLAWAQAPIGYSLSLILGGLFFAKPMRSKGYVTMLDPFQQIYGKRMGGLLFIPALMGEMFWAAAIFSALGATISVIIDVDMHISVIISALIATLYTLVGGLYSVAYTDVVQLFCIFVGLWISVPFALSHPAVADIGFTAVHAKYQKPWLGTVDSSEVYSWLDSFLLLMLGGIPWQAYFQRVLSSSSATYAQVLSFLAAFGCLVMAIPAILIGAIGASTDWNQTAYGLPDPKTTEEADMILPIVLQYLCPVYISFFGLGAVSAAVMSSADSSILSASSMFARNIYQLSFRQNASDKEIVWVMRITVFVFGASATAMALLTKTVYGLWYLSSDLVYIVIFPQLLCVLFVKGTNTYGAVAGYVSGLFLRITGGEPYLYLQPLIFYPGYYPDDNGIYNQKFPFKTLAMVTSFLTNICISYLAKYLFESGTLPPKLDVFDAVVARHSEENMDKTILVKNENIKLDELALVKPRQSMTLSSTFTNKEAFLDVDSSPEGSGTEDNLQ
CHT inh: inhibitors of human choline transporter CHT | B-score at 10 µM | Q9GZV3 | CHT-expressing cells, membrane potential dye, choline response; active compounds read low | 0.86% of 310,000 active | AID 488975;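 active means B-score over 3 SD under the library average, and starting fluorescence ratio not unusually high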;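 further: choline stimulus applied at its EC90 after an EC20 pre-addition; B-score computed on integrated fluorescence ratio after choline addition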
TMEM16A act: activates or potentiates the mouse TMEM16A chloride channel; HEK293 TMEM16A/YFP-H148Q/I152L, iodide quench fluorescence; active compounds read low; B-score at 10 µM; 0.3% of 340,000 active; AID 623877;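 active means fluorescence-ratio B-score plate-corrected deviation score at least 3 library SD below zero, with starting fluorescence score within 5 deviations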;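 further: channel opened by trigger with iodide after compound preincubation; score built on the fluorescence ratio of max minus min over baseline; more negative score means more quench and so TMEM16A activation or potentiation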
CHT block conf: confirmation of human choline transporter CHT inhibitors; AID 493221; CHT-expressing cells, choline membrane potential dye; LV-to-AA substituted CHT, HEK293 cells; CHT activity remaining % of control (active compounds read low), % at 10 µM; shares compounds with CHT inh; 70% of 2,400 active;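 active means choline transporter activity left, mean of duplicates at 10 µM, below buffer-only control mean minus 3 SD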;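 further: depolarization triggered by choline at its EC90 following an EC20 pre-addition; 0% = hemicholinium-3 full block and 100% = buffer-only control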
HEK293 CHT ctr: counter-screen for CHT inhibitors: effect in parental HEK293 cells; shares compounds with CHT inh; membrane potential dye, choline response; active = decrease or increase beyond buffer ±3SD; membrane potential ratio readout (active if shifted either direction beyond buffer ±3SD; no single direction) at 10 µM; 4% of 2,400 active;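 further: parental cells lack the transporter so any hit is non-specific; ratio is peak minus trough fluorescence over baseline after EC90 choline challenge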
Starred values were filed as active, the others as inactive; i = inactive; x = no result shown.

SMILES	ANO1 block	IMP-1 inhibitor	VIM-2 inh	CHT PAM	CHT inh	TMEM16A act	CHT block conf	HEK293 CHT ctr
NC(=O)CC(NC(=O)c1ccc(Br)cc1)c1ccc(N2CCCCCC2)c([N+](=O)[O-])c1 (configuration not stated)	i	-4	-2	i	-7.7*	i	59%*	i
O=C(NNC(=S)Nc1ccc(F)cc1)C1CC1c1ccc(Cl)cc1 (configuration not stated)	i	-4	-3	i	-9.8*	i	14%*	i
CCCc1cc(-c2[nH]ncc2-c2ccc(C(=O)OCC)o2)c(O)cc1O	i	-2	-2	i	i	i	x	x
Cc1ccccc1C(OCC(O)CN1CCN(CCO)CC1)c1ccccc1 (configuration not stated)	i	-3	-3	i	i	i	x	x
C/C(=N\NC(=O)c1ccccc1F)c1ccc2c(c1)Nc1ccccc1S2	i	-4	-4	i	i	i	x	x
Cc1c(C(=O)NCCSCc2cccc(C(F)(F)F)c2)cnn1-c1ccc(Cl)cc1	i	-4	-1	i	i	i	x	x
Cc1ccc(-c2nn(CC(=O)O)c(=O)c3ccccc23)cc1	i	1	-2	i	i	i	x	x
Clc1c2c(nc3ccccc13)CCC2	i	-1	-1	i	i	i	x	x
CCOc1c(Cl)cc(/C=C/C(=O)N(CC)CC(=O)NCc2cccs2)cc1OC	i	x	x	i	-7.6*	i	i	i
CCCCn1c(=O)n(Cc2cccc(F)c2)c(=O)c2c1ncn2Cc1ccco1	i	-2	-1	i	-12*	i	53%*	i
CCCCn1c(Nc2ccc(OC)cc2)nc2ccccc21	i	-2	-2	i	i	i	x	x
CCCCCC(C)NC(=O)c1cc(S(=O)(=O)N2CCCCC2)ccc1N1CCOCC1 (configuration not stated)	x	x	x	x	x	i	x	x
CC1=NOC(=O)/C1=C/c1ccc(O)c(Br)c1	i	-9	-5	i	-9.6*	i	21%*	i
Cc1ccc(OCC(O)Cn2c(=N)n(Cc3ccccc3)c3ccccc32)cc1 (configuration not stated)	i	-2	-2	i	-9*	i	51%*	i
COc1cccc(N2CCN(CC(=O)Nc3ccc(S(=O)(=O)N4CCCCCC4)cc3)CC2)c1	x	x	x	x	x	i	x	x
Cc1ccc(-c2csc(NC(=O)c3ccc(F)cc3)c2C(=O)O)cc1	i	-2	-2	i	-6.4*	i	53%*	i
O=C(O)C1CCN(c2nc(-c3ccccc3)nc3c2oc2ccccc23)CC1	i	-1	0	i	-6*	i	63%*	i
O=S(=O)(c1ccc(N2CCCC2)nc1)N1CCCC1	i	-3	-2	i	-5.8*	i	43%*	i
Cc1ccc(C(C)C)c(OCC(=O)NS(=O)(=O)c2ccc(Cl)cc2)c1	i	-1	-1	i	-6.4*	i	14%*	i
O=C(c1cccc(C(F)(F)F)c1)C1CCCN(Cc2cccc(OCCO)c2)C1 (configuration not stated)	i	0	0	i	i	i	x	x
COc1cc2ccccc2cc1C(=O)Nc1ccccc1N1CCCC1	i	x	x	i	i	i	x	x
COc1ccc(C(=O)Nc2nc(CC(=O)NCCc3ccccc3)cs2)cc1	i	x	x	i	-5.1*	i	i	i
O=C(C[n+]1cccc(Br)c1)c1cccs1	i	1	0	i	-9.2*	i	26%*	i
CN(C)CCOC(=O)COc1ccc(Cl)cc1	i	x	x	i	i	i	x	x
CCN(CC)c1ccc(NC(=O)CNCc2ccccc2Cl)c(C)c1	i	-2	-2	i	-5.2*	i	57%*	i
SMILES	ANO1 block	IMP-1 inhibitor	VIM-2 inh	CHT PAM	CHT inh	TMEM16A act	CHT block conf	HEK293 CHT ctr
NC(=O)CC(NC(=O)c1ccccc1)c1ccc(N2CCc3ccccc3C2)c([N+](=O)[O-])c1 (configuration not stated)	i	-1	-1	i	-9.5*	i	18%*	i
Cc1ccc2nc(-c3ccncc3)cc(-c3ccccc3)c2c1	i	-3	-2	i	i	i	x	x
Cc1ccc(-n2c(O)c(/C=N/Nc3ccc(S(=O)(=O)N4CCOCC4)cc3[N+](=O)[O-])c3ccccc3c2=O)c(C)c1	100*	-4	-1	i	-5.1*	i	27%*	i
O=C(C1CCCN(c2ncnc3c2nc2n3CCCCC2)C1)N1CCN(c2cccc(Cl)c2)CC1 (configuration not stated)	i	-2	0	i	-10*	i	47%*	i
C#CCNc1c2c(nc3ncnn13)CC(C)CC2 (configuration not stated)	i	-3	-2	i	-5.2*	i	63%*	i
COc1ccc(C)cc1S(=O)(=O)N(CC(=O)O)c1ccc(C)cc1	i	-2	1	i	i	i	x	x
Cc1ccccc1NC(=O)c1ccc(F)c(S(=O)(=O)NCC2CCCO2)c1 (configuration not stated)	i	-1	0	i	-7.7*	i	21%*	i
COc1ccc(NC(=S)NNC(=O)C2CC2c2ccc(C)cc2)cc1 (configuration not stated)	i	0	-5	i	i	i	x	x
Cc1cc(-c2nc3cccnc3s2)ccc1NS(=O)(=O)c1ccc2c(c1)OCCO2	i	-2	-3	i	-7.3*	i	i	i
Cc1ccc(S(=O)(=O)Nc2ccccc2C(=O)N2CCCCC2)cc1	i	0	-2	i	i	i	x	x
CCc1ccccc1NC(=O)c1ccc(CN2CCC(Cc3ccccc3)CC2)cc1	i	-3	-7	i	-9.6*	i	48%*	i
Cc1ccc(NC(=S)NNc2ccc([N+](=O)[O-])cc2S(=O)(=O)Nc2ccccc2C(=O)O)cc1C	i	-1	-2	i	-7.2*	i	50%*	i
CCC(=O)Nc1cc2nn(-c3ccc(OC)cc3)nc2cc1C	i	-2	-3	i	-6.6*	i	i	i
